Laboratory results from ChEMBL document CHEMBL1287650, “Structural modification of a specific antimicrobial lead against Helicobacter pylori discovered from traditional Chinese medicine and a structure-activity relationship study” (2010).
In brackets after ≈: the same amount, converted by molar mass.

Columns and labels:
Type in all cases: functional
Helicobacter pylori = assay: Antibacterial activity against Helicobacter pylori SS1 assessed as inhibition of visible growth after 96 hrs by agar dilution method; settings: SS1, 96 h
Outline: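 Agar dilution on Columbia Blood Agar Base with 7% defibrinated sheep blood; compounds dissolved in minimal DMSO, two-fold serial dilutions mixed into medium. Inoculum: cells in saline at 10⁸ CFU/mL. Incubated 37 °C, 96 h, 5% O₂/10% CO₂/85% N₂. DMSO-only blank and metronidazole positive control run alongside. MIC = lowest concentration completely inhibiting visible growth.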

Escherichia coli = assay: Antibacterial activity against Escherichia coli ATCC 25922 after 18 hrs; settings: ATCC 25922, 18 h
Micrococcus luteus = assay: Antibacterial activity against Micrococcus luteus ATCC 9341 after 18 hrs; settings: ATCC 9341, 18 h
Trichophyton rubrum = assay: Antifungal activity against Trichophyton rubrum after 48 hrs
Outline: (§1)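 Fungi grown in Sabouraud dextrose broth at 37 °C for 48 h with compounds and positive control dissolved in DMSO; DMSO-only cultures served as blank controls.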

[1] = system: Staphylococcus epidermidis; assay: Antibacterial activity against Staphylococcus epidermidis ATCC 12228 after 18 hrs; settings: ATCC 12228, 18 h
Bacillus subtilis = assay: Antibacterial activity against Bacillus subtilis CMCC 63501 after 18 hrs; settings: CMCC 63501, 18 h
Nannizzia gypsea = assay: Antifungal activity against Microsporum gypseum after 48 hrs; outline: as §1
Shigella flexneri = assay: Antibacterial activity against Shigella flexneri F2a after 18 hrs
Candida albicans = assay: Antifungal activity against Candida albicans ATCC 1600 after 48 hrs; settings: ATCC 1600, 48 h; outline: as §1
Staphylococcus aureus = assay: Antibacterial activity against Staphylococcus aureus ATCC 25923 after 18 hrs; settings: ATCC 25923, 18 h
Pseudomonas aeruginosa = assay: Antibacterial activity against Pseudomonas aeruginosa ATCC 14502 after 18 hrs; settings: ATCC 14502, 18 h
[2] = Antifungal activity against Saccharomyces sake after 48 hrs; settings: Saccharomyces sp.; outline: as §1

Compound	MIC (Helicobacter pylori) [µg/mL]	further results
COc1c2occc2c(CNc2ccc([N+](=O)[O-])cc2)c2ccc(=O)oc12	> 50	
COc1c2occc2c(Br)c2ccc(=O)oc12	> 50	
O=c1ccc2cc3cc(CCl)oc3cc2o1	> 50	
Cc1cc(=O)oc2cc3occc3cc12	0.39 (≈ 1.95 µM)	MIC (Escherichia coli): > 64 µg/mL; MIC (Micrococcus luteus): > 64 µg/mL; MIC (Trichophyton rubrum): > 64 µg/mL; MIC [1]: > 64 µg/mL; MIC (Bacillus subtilis): > 64 µg/mL; MIC (Nannizzia gypsea): > 64 µg/mL; MIC (Shigella flexneri): > 64 µg/mL; MIC (Candida albicans): > 64 µg/mL; MIC (Staphylococcus aureus): > 64 µg/mL; MIC (Pseudomonas aeruginosa): > 64 µg/mL; MIC [2]: > 64 µg/mL
COc1c2occc2c(Cl)c2ccc(=O)oc12	> 50	
CC(=O)Oc1c2occc2cc2ccc(=O)oc12	> 50	
COc1c2occc2c([N+](=O)[O-])c2ccc(=O)oc12	1.56 (≈ 5.97 µM)	MIC (Escherichia coli): > 64 µg/mL; MIC (Micrococcus luteus): > 64 µg/mL; MIC (Trichophyton rubrum): > 64 µg/mL; MIC [1]: > 64 µg/mL; MIC (Bacillus subtilis): > 64 µg/mL; MIC (Nannizzia gypsea): > 64 µg/mL; MIC (Shigella flexneri): > 64 µg/mL; MIC (Candida albicans): > 64 µg/mL; MIC (Staphylococcus aureus): > 64 µg/mL; MIC (Pseudomonas aeruginosa): > 64 µg/mL; MIC [2]: > 64 µg/mL
CCCCOCc1c2ccoc2c(OC)c2oc(=O)ccc12	50 (≈ 165 µM)	
O=c1ccc2c([N+](=O)[O-])c3ccoc3c(O)c2o1	25 (≈ 101 µM)	
COc1ccc(NCc2c3ccoc3c(OC)c3oc(=O)ccc23)cc1	12.5 (≈ 35.6 µM)	
O=Cc1cc(=O)oc2cc3occc3cc12	1.56 (≈ 7.28 µM)	
Cc1c2ccoc2cc2oc(=O)ccc12	12.5 (≈ 62.4 µM)	
CCN(CC)Cc1c2ccoc2c(OC)c2oc(=O)ccc12	> 50	
CCOCc1cc2cc3ccc(=O)oc3cc2o1	> 50	
O=c1cc(CO)c2cc3ccoc3cc2o1	0.78 (≈ 3.61 µM)	
COCc1c2ccoc2c(OC)c2oc(=O)ccc12	> 50	
CCOc1c2occc2cc2ccc(=O)oc12	> 50	
COc1c2occc2c(S(=O)(=O)OC)c2ccc(=O)oc12	> 50	
O=c1cc(C(F)(F)F)c2cc3ccoc3cc2o1	12.5 (≈ 49.2 µM)	
COc1c2occc2c(/N=C/c2ccccc2)c2ccc(=O)oc12	> 50	
Cc1coc2cc3oc(=O)ccc3cc12	12.5 (≈ 62.4 µM)	
O=c1cc(-c2ccccc2)c2cc3ccoc3cc2o1	12.5 (≈ 47.7 µM)	
CC(=O)OCc1cc2cc3ccc(=O)oc3cc2o1	> 50	
O=c1ccc2cc3ccoc3c(O)c2o1 [XANTHOTOXOL]	> 50	
CCN(CC)Cc1cc2cc3ccc(=O)oc3cc2o1	> 50	

Compound	MIC (Helicobacter pylori) [µg/mL]	further results
O=c1ccc2cc3cc(Br)oc3cc2o1	6.25 (≈ 23.6 µM)	
CCN(CC)S(=O)(=O)c1c2ccoc2c(OC)c2oc(=O)ccc12	> 50	
COc1ccc(NS(=O)(=O)c2c3ccoc3c(OC)c3oc(=O)ccc23)cc1	> 50	
CC(=O)Oc1c2occc2c([N+](=O)[O-])c2ccc(=O)oc12	25 (≈ 86.4 µM)	
CCOC(=O)COc1c2occc2cc2ccc(=O)oc12	> 50	
COCc1cc2cc3ccc(=O)oc3cc2o1	50 (≈ 217 µM)	
COc1c2occc2c(S(N)(=O)=O)c2ccc(=O)oc12	> 50	
COc1c2occc2cc2ccc(=O)oc12 [METHOXSALEN]	25 (≈ 116 µM)	
O=c1ccc2cc3cc(Cl)oc3cc2o1	6.25 (≈ 28.3 µM)	
CCCOCc1c2ccoc2c(OC)c2oc(=O)ccc12	> 50	
O=c1ccc2cc3ccoc3cc2o1 [PSORALEN]	6.25 (≈ 33.6 µM)	MIC (Escherichia coli): > 64 µg/mL; MIC (Micrococcus luteus): > 64 µg/mL; MIC (Trichophyton rubrum): > 64 µg/mL; MIC [1]: > 64 µg/mL; MIC (Bacillus subtilis): > 64 µg/mL; MIC (Nannizzia gypsea): > 64 µg/mL; MIC (Shigella flexneri): > 64 µg/mL; MIC (Candida albicans): > 64 µg/mL; MIC (Staphylococcus aureus): > 64 µg/mL; MIC (Pseudomonas aeruginosa): > 64 µg/mL; MIC [2]: > 64 µg/mL
CC(=O)OCc1cc(=O)oc2cc3occc3cc12	1.56 (≈ 6.04 µM)	
Cc1ncc([N+](=O)[O-])n1CCO [METRONIDAZOLE]	0.5 (≈ 2.92 µM)	
O=c1ccc2cc3cc([N+](=O)[O-])oc3cc2o1	3.12 (≈ 13.5 µM)	
COc1c2occc2c(S(=O)(=O)Oc2ccccc2)c2ccc(=O)oc12	> 50	
CCc1cc(=O)oc2cc3occc3cc12	6.25 (≈ 29.2 µM)	
COc1c2occc2c(N)c2ccc(=O)oc12	25 (≈ 108 µM)	
CCOCc1c2ccoc2c(OC)c2oc(=O)ccc12	> 50	
COc1c2occc2c(S(=O)(=O)Nc2ccc([N+](=O)[O-])cc2)c2ccc(=O)oc12	> 50	
COc1c2occc2c(CCl)c2ccc(=O)oc12	25 (≈ 94.5 µM)	
CCCCOCc1cc2cc3ccc(=O)oc3cc2o1	50 (≈ 184 µM)	
O=C(O)COc1c2occc2cc2ccc(=O)oc12	> 50	
CCCc1cc(=O)oc2cc3occc3cc12	12.5 (≈ 54.8 µM)	
O=c1cc(CBr)c2cc3ccoc3cc2o1	1.56 (≈ 5.59 µM)	
